Laboratory results as given in ChEMBL document CHEMBL1833921, “Synthesis and biological evaluation of phenstatin metabolites” (Bioorg Med Chem, 2011).

Legend:
[1] = Cell cycle arrest in mouse DA1-3b cells assessed as accumulation at G2/M phase after 24 hrs using propidium iodide staining by cytofluorometry; format: functional, cell-based
Summary of the method: (§1)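 DA1-3b murine leukemia cells were exposed to the compound for 24 h. They were then stained in a solution containing propidium iodide (50 µg/mL) and RNase A (0.5 mg/mL) and analysed on a FACScan cytofluorometer. The percentage of cells in each cell-cycle phase was reported, with several compound concentrations tested.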

[2] = Cell cycle arrest in mouse DA1-3b cells assessed as accumulation at G2/M phase at 10^-6 M after 24 hrs using propidium iodide staining by cytofluorometry (reference value: 18.0 %); format: functional, cell-based; summary of the method: as §1
[3] = Cell cycle arrest in mouse DA1-3b cells assessed as accumulation at S phase at 10^-6 M after 24 hrs using propidium iodide staining by cytofluorometry (reference value: 28.0 %); format: functional, cell-based; summary of the method: as §1
[4] = Cell cycle arrest in mouse DA1-3b cells assessed as accumulation at G1 phase at 10^-6 M after 24 hrs using propidium iodide staining by cytofluorometry (reference value: 52.2 %); format: functional, cell-based; summary of the method: as §1
[5] = Cell cycle arrest in mouse DA1-3b cells assessed as accumulation at sub-G1 phase at 10^-6 M after 24 hrs using propidium iodide staining by cytofluorometry (reference value: 0.7 %); format: functional, cell-based; summary of the method: as §1
[6] = Cell cycle arrest in mouse DA1-3b cells assessed as accumulation at G2/M phase at 10^-5 M after 24 hrs using propidium iodide staining by cytofluorometry (reference value: 18.0 %); format: functional, cell-based; summary of the method: as §1
[7] = Cell cycle arrest in mouse DA1-3b cells assessed as accumulation at S phase at 10^-5 M after 24 hrs using propidium iodide staining by cytofluorometry (reference value: 28.0 %); format: functional, cell-based; summary of the method: as §1
[8] = Cell cycle arrest in mouse DA1-3b cells assessed as accumulation at G1 phase at 10^-5 M after 24 hrs using propidium iodide staining by cytofluorometry (reference value: 52.2 %); format: functional, cell-based; summary of the method: as §1
[9] = Cell cycle arrest in mouse DA1-3b cells assessed as accumulation at sub-G1 phase at 10^-5 M after 24 hrs using propidium iodide staining by cytofluorometry (reference value: 0.7 %); format: functional, cell-based; summary of the method: as §1
[10] = Cell cycle arrest in mouse DA1-3b cells assessed as accumulation at G2/M phase at 10^-4 M after 24 hrs using propidium iodide staining by cytofluorometry (reference value: 18.0 %); format: functional, cell-based; summary of the method: as §1
[11] = Cell cycle arrest in mouse DA1-3b cells assessed as accumulation at S phase at 10^-4 M after 24 hrs using propidium iodide staining by cytofluorometry (reference value: 28.0 %); format: functional, cell-based; summary of the method: as §1
[12] = Cell cycle arrest in mouse DA1-3b cells assessed as accumulation at G1 phase at 10^-4 M after 24 hrs using propidium iodide staining by cytofluorometry (reference value: 52.2 %); format: functional, cell-based; summary of the method: as §1
[13] = Cell cycle arrest in mouse DA1-3b cells assessed as accumulation at sub-G1 phase at 10^-4 M after 24 hrs using propidium iodide staining by cytofluorometry (reference value: 0.7 %); format: functional, cell-based; summary of the method: as §1
[14] = test system: HT-29; experiment: Cytotoxicity against human HT29 cells after 48 hrs by sulforhodamine B assay; format: functional; details: HT-29, 48 h
[15] = test system: A549; experiment: Cytotoxicity against human A549 cells after 48 hrs by sulforhodamine B assay; format: functional; details: A549, 48 h
[16] = test system: HL-60; experiment: Cytotoxicity against human HL60 cells after 48 hrs by sulforhodamine B assay; format: functional; details: HL-60, 48 h
[17] = test system: MDA-MB-468; experiment: Cytotoxicity against human MDA-MB-468 cells after 48 hrs by sulforhodamine B assay; format: functional; details: MDA-MB-468, 48 h
[18] = test system: Hs-578T; experiment: Cytotoxicity against human HS578T cells after 48 hrs by sulforhodamine B assay; format: functional
[19] = test system: MDA-MB-231; experiment: Cytotoxicity against human MDA-MB-231/ATCC cells after 48 hrs by sulforhodamine B assay; format: functional; details: MDA-MB-231, 48 h
[20] = test system: MCF7; experiment: Cytotoxicity against human MCF7 cells after 48 hrs by sulforhodamine B assay; format: functional; details: MCF7, 48 h
[21] = test system: SF-539; experiment: Cytotoxicity against human SF539 cells after 48 hrs by sulforhodamine B assay; format: functional; details: SF-539, 48 h
[22] = test system: SF-295; experiment: Cytotoxicity against human SF295 cells after 48 hrs by sulforhodamine B assay; format: functional; details: SF-295, 48 h
[23] = test system: SF-268; experiment: Cytotoxicity against human SF268 cells after 48 hrs by sulforhodamine B assay; format: functional; details: SF-268, 48 h
[24] = test system: DU-145; experiment: Cytotoxicity against human DU145 cells after 48 hrs by sulforhodamine B assay; format: functional; details: DU-145, 48 h
[25] = test system: UO-31; experiment: Cytotoxicity against human UO31 cells after 48 hrs by sulforhodamine B assay; format: functional; details: UO-31, 48 h
[26] = test system: SN12C; experiment: Cytotoxicity against human SN12C cells after 48 hrs by sulforhodamine B assay; format: functional
[27] = test system: RXF 393; experiment: Cytotoxicity against human RXF393 cells after 48 hrs by sulforhodamine B assay; format: functional; details: RXF 393, 48 h
[28] = test system: CAKI-1; experiment: Cytotoxicity against human Caki1 cells after 48 hrs by sulforhodamine B assay; format: functional; details: CAKI-1, 48 h
[29] = test system: A498; experiment: Cytotoxicity against human A498 cells after 48 hrs by sulforhodamine B assay; format: functional; details: A498, 48 h
[30] = test system: SK-OV-3; experiment: Cytotoxicity against human SKOV3 cells after 48 hrs by sulforhodamine B assay; format: functional; details: SK-OV-3, 48 h
[31] = test system: NCI/ADR-RES; experiment: Cytotoxicity against human NCI/ADR-RES cells after 48 hrs by sulforhodamine B assay; format: functional
[32] = test system: OVCAR-5; experiment: Cytotoxicity against human OVCAR5 cells after 48 hrs by sulforhodamine B assay; format: functional; details: OVCAR-5, 48 h
[33] = test system: OVCAR-4; experiment: Cytotoxicity against human OVCAR4 cells after 48 hrs by sulforhodamine B assay; format: functional; details: OVCAR-4, 48 h
[34] = test system: OVCAR-3; experiment: Cytotoxicity against human OVCAR3 cells after 48 hrs by sulforhodamine B assay; format: functional; details: OVCAR-3, 48 h
[35] = test system: UACC-62; experiment: Cytotoxicity against human UACC62 cells after 48 hrs by sulforhodamine B assay; format: functional; details: UACC-62, 48 h
[36] = test system: SK-MEL-28; experiment: Cytotoxicity against human SK-MEL-28 cells after 48 hrs by sulforhodamine B assay; format: functional; details: SK-MEL-28, 48 h
[37] = test system: SK-MEL-2; experiment: Cytotoxicity against human SK-MEL-2 cells after 48 hrs by sulforhodamine B assay; format: functional; details: SK-MEL-2, 48 h
[38] = test system: MDA-MB-435; experiment: Cytotoxicity against human MDA-MB-435 cells after 48 hrs by sulforhodamine B assay; format: functional; details: MDA-MB-435, 48 h
[39] = test system: M14; experiment: Cytotoxicity against human M14 cells after 48 hrs by sulforhodamine B assay; format: functional; details: M14, 48 h
[40] = test system: KM12; experiment: Cytotoxicity against human KM12 cells after 48 hrs by sulforhodamine B assay; format: functional; details: KM12, 48 h
[41] = test system: HCT-15; experiment: Cytotoxicity against human HCT15 cells after 48 hrs by sulforhodamine B assay; format: functional; details: HCT-15, 48 h
[42] = test system: HCT-116; experiment: Cytotoxicity against human HCT116 cells after 48 hrs by sulforhodamine B assay; format: functional; details: HCT-116, 48 h
[43] = test system: HCC 2998; experiment: Cytotoxicity against human HCC2998 cells after 48 hrs by sulforhodamine B assay; format: functional; details: HCC 2998, 48 h
[44] = test system: NCI-H522; experiment: Cytotoxicity against human NCI-H522 cells after 48 hrs by sulforhodamine B assay; format: functional; details: NCI-H522, 48 h
[45] = test system: COLO 205; experiment: Cytotoxicity against human COLO205 cells after 48 hrs by sulforhodamine B assay; format: functional; details: COLO 205, 48 h
[46] = test system: NCI-H460; experiment: Cytotoxicity against human NCI-H460 cells after 48 hrs by sulforhodamine B assay; format: functional; details: NCI-H460, 48 h
[47] = test system: EKVX; experiment: Cytotoxicity against human EKVX cells after 48 hrs by sulforhodamine B assay; format: functional
[48] = test system: NCI-H322M; experiment: Cytotoxicity against human NCI-H322M cells after 48 hrs by sulforhodamine B assay; format: functional
[49] = test system: A549; experiment: Cytotoxicity against human A549/ATCC cells after 48 hrs by sulforhodamine B assay; format: functional; details: A549, 48 h
[50] = test system: K562; experiment: Cytotoxicity against human K562 cells after 48 hrs by sulforhodamine B assay; format: functional; details: K562, 48 h
[51] = test system: CCRF-CEM; experiment: Cytotoxicity against human CCRF-CEM cells after 48 hrs by sulforhodamine B assay; format: functional
[52] = Inhibition of bovine brain tubulin polymerization after 30 mins by turbidimetry analysis; design: species or system Bos taurus
Summary of the method: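 Lyophilized bovine brain tubulin (97%) reconstituted to 5 mg/mL in 80 mM PIPES pH 6.9, 2 mM MgCl₂, 0.5 mM EGTA, 1.0 mM GTP and 5% glycerol. Compound in DMSO was added to this solution in a quartz cuvette at 0 °C. Assembly was followed as the rise in absorbance at 340 nm at 37 °C. IC₅₀ is the molar concentration halving the extent of assembly after 30 min.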

With COc1ccc(C(=O)c2cc(OC)c(OC)c(OC)c2)c(OC)c1O as the molecule, how does the Activity [1] read?
The Activity was “Dose-dependent effect”.

What about the Activity [2] of the same molecule?
The Activity was 47.2%.

What about the Activity [3] of the same molecule?
Its Activity is 13.1%.

And the Activity [4]?
Its Activity is 21.5%.

And the Activity [5]?
The Activity was 17.5%.

What about the Activity [6] of the same molecule?
The Activity was 32.9%.

And the Activity [7]?
The Activity was 11.8%.

What about the Activity [8] of the same molecule?
The Activity was 24.7%.

What about the Activity [9] of the same molecule?
Its Activity is 30%.

What about the Activity [10] of the same molecule?
Its Activity is 25.3%.

And the Activity [11]?
Its Activity is 11.6%.

What about the Activity [12] of the same molecule?
Its Activity is 26.1%.

What about the Activity [13] of the same molecule?
The Activity was 36.5%.

And the GI50 [14]?
Its GI50 is 3460 nM.

And the GI50 [15]?
The GI50 was 41.3 nM.

And the GI50 [16]?
The GI50 was 23.5 nM.

What about the GI50 [17] of the same molecule?
The GI50 was 249 nM.

What about the GI50 [18] of the same molecule?
Its GI50 is < 10 nM.

And the GI50 [19]?
The GI50 was 24.6 nM.

And the GI50 [20]?
Its GI50 is 26.4 nM.

What about the GI50 [21] of the same molecule?
The GI50 was 15.1 nM.

And the GI50 [22]?
The GI50 was 19.9 nM.

And the GI50 [23]?
The GI50 was 21.1 nM.

And the GI50 [24]?
The GI50 was 20.9 nM.

What about the GI50 [25] of the same molecule?
Its GI50 is 48.9 nM.

What about the GI50 [26] of the same molecule?
The GI50 was 46.9 nM.

And the GI50 [27]?
Its GI50 is 15.9 nM.

What about the GI50 [28] of the same molecule?
Its GI50 is 120 nM.

What about the GI50 [29] of the same molecule?
The GI50 was 2720 nM.

And the GI50 [30]?
The GI50 was 89.6 nM.

And the GI50 [31]?
The GI50 was < 10 nM.

What about the GI50 [32] of the same molecule?
Its GI50 is 651 nM.

What about the GI50 [33] of the same molecule?
Its GI50 is 73 nM.

What about the GI50 [34] of the same molecule?
The GI50 was 22.2 nM.

What about the GI50 [35] of the same molecule?
Its GI50 is 27.3 nM.

And the GI50 [36]?
The GI50 was 9460 nM.

And the GI50 [37]?
Its GI50 is 26.6 nM.

What about the GI50 [38] of the same molecule?
The GI50 was < 10 nM.

And the GI50 [39]?
The GI50 was < 10 nM.

What about the GI50 [40] of the same molecule?
Its GI50 is < 10 nM.

What about the GI50 [41] of the same molecule?
The GI50 was 10.6 nM.

And the GI50 [42]?
Its GI50 is 32 nM.

And the GI50 [43]?
Its GI50 is 211 nM.

What about the GI50 [44] of the same molecule?
The GI50 was < 10 nM.

And the GI50 [45]?
The GI50 was 6200 nM.

What about the GI50 [46] of the same molecule?
The GI50 was 50.7 nM.

What about the GI50 [47] of the same molecule?
The GI50 was 611 nM.

And the GI50 [48]?
The GI50 was < 10 nM.

What about the GI50 [49] of the same molecule?
Its GI50 is 41.3 nM.

And the GI50 [50]?
Its GI50 is < 10 nM.

And the GI50 [51]?
Its GI50 is 28.8 nM.

What about the IC50 [52] of the same molecule?
The IC50 was 3200 nM.
